# Measurements of several laboratories.
# Compare with care: the assays were run in different laboratories.
# BAZ2A bromodomain: Bromodomain adjacent to zinc finger domain protein 2A, bromodomain (BAZ2A, Homo sapiens, UniProt Q9UIF9)
# CIT: Citron Rho-interacting kinase (CIT, Homo sapiens, UniProt O14578)
# Nos2: Nitric oxide synthase, inducible (Nos2, Mus musculus, UniProt P29477)
# ASH1L: Histone-lysine N-methyltransferase ASH1L (ASH1L, Homo sapiens, UniProt Q9NR48)
# MARK4: MAP/microtubule affinity-regulating kinase 4 (MARK4, Homo sapiens, UniProt Q96L34)
# RET: Proto-oncogene tyrosine-protein kinase receptor Ret (RET, Homo sapiens, UniProt P07949)
SMILES,target,effect on,mode,technique,concentration,quantity,value
C[S+]([O-])c1ccc(-c2nc(-c3ccncc3)c(-c3ccc(F)cc3)[nH]2)cc1 (stereo not shown),BAZ2A bromodomain,thermal stability,,DSF,10 µM,ΔTm,-0.19 °C
Nc1ncnc2occ(-c3ccc(NC(=O)Nc4cc(C(F)(F)F)ccc4F)cc3)c12,CIT,cell-free assay,inhibitor,,20 µM,remaining signal,1.3%
Oc1ccc(-c2nc(-c3ccncc3)c(-c3ccc(F)cc3)[nH]2)cc1,BAZ2A bromodomain,thermal stability,,DSF,10 µM,ΔTm,0.16 °C
Cc1nc(O)nc(O)c1C,Nos2,enzyme activity,inhibitor,,1 mM,inhibition,> 40%
CC(C)[C@@H]1NC(=O)[C@@H]2CCCN2C(=O)[C@H](Cc2ccccc2)NC(=O)CSC[C@@H](C(=O)N[C@@H](Cc2ccc(O)cc2)C(N)=O)NC(=O)[C@H](Cc2c[nH]c3ccccc23)NC(=O)[C@H](CCCCN)NC(=O)[C@H](Cc2ccccc2)N(C)C(=O)[C@H](Cc2ccccc2)NC1=O,"Stimulator of interferon genes protein (STING1, Homo sapiens, UniProt Q86WV6, H232R)",binding,,SPR,,kon,71000 M⁻¹ s⁻¹
Cc1cnc(Nc2ccc(OCCN3CCCC3)cc2)nc1Nc1cccc(S(=O)(=O)NC(C)(C)C)c1,ASH1L,thermal stability,,DSF,10 µM,ΔTm,0.24 °C
Cc1nn(CC(F)(F)F)cc1Nc1ncc(Br)c(NCc2ccc(S(N)(=O)=O)cc2)n1,MARK4,enzyme activity,inhibitor,radiometric,1 µM,remaining activity,79%
CO[C@]1(C(=O)N[C@@H](C)c2ccc(-n3cc(F)cn3)nc2)CC[C@H](c2nc(C)cc(Nc3cc(C)[nH]n3)n2)CC1,RET,thermal stability,,DSF,10 µM,ΔTm,11.6 °C
Cc1cc2c(cc1N1C(=O)c3cccc4c(Cl)ccc(c34)C1=O)n(C)c(=O)n2C,ASH1L,thermal stability,,DSF,10 µM,ΔTm,1.2 °C
O=C(CCCCCCCCc1ccc(O)c(O)c1)c1c(O)cccc1O,"Bifunctional epoxide hydrolase 2 (EPHX2, Homo sapiens, UniProt P34913)",enzyme activity,inhibitor,fluorescence,100 µM,inhibition,90.9%
CN(C)C1CCN(CC#Cc2nn(C3CCCC3)c3nc(NCc4ccccc4)ncc23)C1 (stereo not shown),"Tyrosine-protein kinase Lck (LCK, Homo sapiens, UniProt P06239)",enzyme activity,inhibitor,FRET,10 µM,inhibition,78%
Cn1cnc(Br)c1C1=CN(c2ncnc3[nH]cnc23)CCS1,"Serine/threonine-protein kinase LATS2 (LATS2, Homo sapiens, UniProt Q9NRM7)",enzyme activity,inhibitor,radiometric,2 µM,inhibition,83.8%
O=C(Nc1ccc(NC(=O)c2ccco2)cc1C(F)(F)F)Nc1ccc(NC(=O)c2ccco2)cc1C(F)(F)F,RET,enzyme activity,inhibitor,radiometric,0.1 µM,remaining activity,123%
O=C(O)c1ncccc1O,Nos2,enzyme activity,inhibitor,,1 mM,inhibition,> 40%
CCn1cc(C(=O)Nc2cccc(O)c2)c(=O)c2cc(F)c(N3CCN(C(C)=O)CC3)cc21,RET,enzyme activity,inhibitor,radiometric,0.1 µM,remaining activity,90.9%
Cc1nn(C)c2ncc(C(=O)NC(=O)Nc3ccc(F)c(C(F)(F)F)c3)cc12,"C-C chemokine receptor type 4 (CCR4, Homo sapiens, UniProt P51679)",ligand displacement,,radioligand,10 µM,inhibition,< 10%
O=C(NCc1cccnc1-n1cnc2ccccc21)c1ccc2[nH]c(=O)[nH]c2c1,RET,enzyme activity,inhibitor,radiometric,10 µM,remaining activity,90.8%
Cc1ccc(C(=O)Nc2ccc(CN3CCN(C)CC3)c(C(F)(F)F)c2)cc1C#Cc1cnc2cccnn12,CIT,enzyme activity,inhibitor,,23.5 nM,remaining activity,64%
Cc1ccc(Nc2nc(N3CCN(C(=O)c4ccco4)CC3)nc3[nH]ncc23)cc1,RET,enzyme activity,inhibitor,radiometric,10 µM,remaining activity,99.9%
COc1cc2ncnc(Nc3ccc(Oc4ccccc4)c(C)c3C)c2cc1OC,"Tyrosine-protein kinase JAK2 (JAK2, Homo sapiens, UniProt O60674)",enzyme activity,inhibitor,,1 µM,inhibition,3%
COc1ccc(NC(=O)Nc2cc(C)c3nc(NC(=O)c4ccccc4)sc3c2)c(OC)c1,RET,enzyme activity,inhibitor,radiometric,10 µM,remaining activity,98.8%
O=C(NCCCNc1nc(Nc2cccc(NC(=O)N3CCCC3)c2)ncc1I)c1cccs1,MARK4,enzyme activity,inhibitor,radiometric,1 µM,remaining activity,2%
COCC(=O)Nc1cc(C(=O)N(C)CCc2c(C)n[nH]c2C)c2c(c1)ncn2Cc1ccc(F)cc1,RET,enzyme activity,inhibitor,radiometric,10 µM,remaining activity,117%
N#Cc1ccc(/C=C/CN(CC[C@H](N)C(=O)O)C[C@H]2O[C@@H](n3cnc4c(N)ncnc43)[C@H](O)[C@@H]2O)cc1,"Phenylethanolamine N-methyltransferase (PNMT, Homo sapiens, UniProt P11086)",enzyme activity,inhibitor,,1 µM,activity vs control,96%
Cc1cccc(-n2ncc3c(O)c(C(=O)Nc4ccc(C)cc4F)c(=O)[nH]c32)c1,RET,enzyme activity,inhibitor,radiometric,10 µM,remaining activity,79%
C=C(F)[C@](N)(CCCCN)C(=O)O,"Lysine decarboxylase (Hafnia alvei, UniProt P05033)",enzyme activity,inhibitor,absorbance,,KI (inactivation),620 µM
COCC(=O)Nc1cc(C(=O)NCCc2cnn(C)c2)cc2ncn(CCc3ccccc3)c12,RET,enzyme activity,inhibitor,radiometric,10 µM,remaining activity,109%
CC/C(=N\NC(=O)NCc1cccc(O)c1)c1ccc(O)c(C)c1O,CIT,enzyme activity,inhibitor,,0.1 µM,inhibition,-4.1%
